Molecules are shown by their SMILES. The source made the active and inactive calls. No cut-off for these calls is given here.

These results are taken from ChEMBL document CHEMBL3865824, “New (E)-1-alkyl-1H-benzo[d]imidazol-2-yl)methylene)indolin-2-ones: Synthesis, in vitro cytotoxicity evaluation and apoptosis inducing studies” (Eur J Med Chem, 2016).

Assay [1] deals with MDA-MB-231. Nature of the assay: Induction of apoptosis in human MDA-MB-231 cells assessed as late apoptotic cells at 1 uM after 24 hrs by Annexin V-FITC/propidium iodide-staining based FACS analysis (reference value: 3.6 %). It is filed as functional.
Assay [2] is described as follows: Cell cycle arrest in human MDA-MB-231 cells assessed as accumulation at G2/M phase at 1 uM after 24 hrs by propidium iodide staining based FACS analysis (reference value: 26 %). It is filed as functional. The procedure, abridged: (§1)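 MDA-MB-231 at 1×10^6 cells/well treated with 1, 2 or 4 µM for 24 h, with a DMSO control. Cells harvested by trypsin, washed with PBS and fixed in 70% ethanol for 30 min at 4 °C. Stained 15 min at room temperature in the dark with PI buffer containing Triton X and DNase-free RNase A. Analysed by flow cytometry; G0/G1, S and G2/M fractions quantified.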
On the technique in general: Flow cytometry measures light scatter and fluorescence of single cells or particles in a stream.

Assay [3] can be described thus: Cytotoxicity against human A549 cells assessed as growth inhibition at 50 uM after 48 hrs by MTT assay relative to control. It is filed as functional. The settings on record: A549, 48 h, read-out: GI. In short, it runs like this:
(§2)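 Cells grown in DMEM or MEM with 10% FBS at 37 °C, 5% CO2. Seeded at 1×10^4 cells/well, incubated 48 h, then exposed to compound for 48 h with vehicle control. MTT (5 mg/mL stock) added for 4 h; formazan dissolved in DMSO, absorbance read at 570 nm. Preliminary screen at 50 µM. Compounds giving >50% inhibition were tested for dose-response curves; IC50 derived by linear regression of % inhibition versus concentration. Mean of three independent experiments in triplicate.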
On the technique in general: Tetrazolium dyes change colour on reduction, which living cells bring about.

The nature of assay [4]: Cell cycle arrest in human MDA-MB-231 cells assessed as accumulation at S phase at 2 uM after 24 hrs by propidium iodide staining based FACS analysis (reference value: 24.6 %). The assay is classed as functional. In short, it runs like this: as §1
Assay [5] deals with MDA-MB-231. Nature of the assay: Induction of apoptosis in human MDA-MB-231 cells assessed as necrotic cells at 2 uM after 24 hrs by Annexin V-FITC/propidium iodide-staining based FACS analysis (reference value: 2.8 %). The assay is classed as functional.
The nature of assay [6]: Cell cycle arrest in human MDA-MB-231 cells assessed as accumulation at G2/M phase after 24 hrs by propidium iodide staining based FACS analysis. The assay is classed as functional. The settings on record: in the assay text read “G0/G1” for “G2/M”. The procedure, abridged: as §1
Assay [7] has as its system MDA-MB-231. Nature of the assay: Induction of apoptosis in human MDA-MB-231 cells assessed as increase in caspase-3 expression after 24 hrs by Western blot analysis. The assay is classed as functional, cell-based. In short, it runs like this: (§3)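 MDA-MB-231 treated at 1, 2 or 4 µM for 24 h. Whole-cell extracts prepared in RIPA buffer. Blots probed with rabbit anti-caspase-3, anti-Bcl2 and anti-β-actin (1:1000) and anti-Bax (1:500), then HRP secondaries and ECL detection. Membranes stripped and reprobed. Bands quantified by densitometry as fold change versus control. Mean ± SEM, n=3.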
(Immunoblotting shows a protein as a band on a membrane.)

The nature of assay [8]: Cytotoxicity against human PC3 cells assessed as reduction in cell viability after 48 hrs by MTT assay. The settings on record: PC-3, 48 h. The assay is classed as functional, cell-based. In short, it runs like this:
as §2

Assay [9] in a line: Cytotoxicity against human MCF7 cells assessed as growth inhibition at 50 uM after 48 hrs by MTT assay relative to control. It is filed as functional. The settings on record: MCF7, 48 h, read-out: GI. The procedure, abridged: as §2
In assay [10] the test system is MDA-MB-231. Nature of the assay: Induction of apoptosis in human MDA-MB-231 cells assessed as loss of mitochondrial membrane potential at 1 uM after 24 hrs by rhodamine-123 -based spectrofluorometric analysis relative to control. It is filed as functional. In short, it runs like this: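 MDA-MB-231 cells were plated at 5×10^5 cells/mL in 6-well plates, left to adhere overnight, then treated 24 h at 1, 2 and 4 μM. Cells were trypsinized, washed in PBS and loaded with rhodamine-123 (10 μg/mL) in PBS for 30 min at room temperature. After two PBS washes, fluorescence was read by spectrofluorometer (ex 480/em 530 nm). Loss is expressed against control; three independent experiments in triplicate.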

Assay [11] concerns MDA-MB-231. Nature of the assay: Induction of apoptosis in human MDA-MB-231 cells assessed as viable cells at 1 uM after 24 hrs by Annexin V-FITC/propidium iodide-staining based FACS analysis (reference value: 89.5 %). The assay is classed as functional. The settings on record: MDA-MB-231, 24 h, read-out: Activity.
Assay [12] is described as follows: Cell cycle arrest in human MDA-MB-231 cells assessed as accumulation at S phase at 1 uM after 24 hrs by propidium iodide staining based FACS analysis (reference value: 24.6 %). It is filed as functional. The procedure, abridged:
as §1

The nature of assay [13]: Cytotoxicity against human DU145 cells assessed as growth inhibition at 50 uM after 48 hrs by MTT assay relative to control. The assay is classed as functional. The settings on record: DU-145, 48 h, read-out: GI. In short, it runs like this:
as §2

The test system of assay [14] is MDA-MB-231. Nature of the assay: Induction of apoptosis in human MDA-MB-231 cells assessed as decrease in Bcl2 expression after 24 hrs by Western blot analysis. The assay is classed as functional, cell-based. In short, it runs like this: as §3
A short description of assay [15]: Cytotoxicity against […] cells assessed as reduction in cell viability after 48 hrs by MTT assay. The assay is classed as functional, cell-based. The settings on record: 4T1, 48 h. The procedure, abridged: as §2
The subject of assay [16] is MDA-MB-231. Nature of the assay: Induction of apoptosis in human MDA-MB-231 cells assessed as formation of horse-shoe shaped nuclei at 2 uM after 24 hrs by AO/EB-dual staining based fluorescent microscopic analysis. It is filed as functional, cell-based. In short, it runs like this:
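MDA-MB-231 plated at 1×10^6 cells/mL and treated at 1, 2 or 4 µM, with a DMSO control. Incubation time is given as 48 h in the methods and 24 h in the figure legend. AO and EB added at 10 µg/mL each. Cells viewed within 10 min by fluorescence microscopy (excitation 488 nm, emission 550 nm) at 200×.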

Assay [17] is described as follows: Cytotoxicity against HGC cells assessed as reduction in cell viability after 48 hrs by MTT assay. The assay is classed as functional, cell-based. The settings on record: Homo sapiens. The procedure, abridged: as §2
Assay [18] is described as follows: Cell cycle arrest in human MDA-MB-231 cells assessed as accumulation at S phase at 4 uM after 24 hrs by propidium iodide staining based FACS analysis (reference value: 24.6 %). The assay is classed as functional. In short, it runs like this:
as §1

Assay [19] deals with MDA-MB-231. Nature of the assay: Induction of superoxide production in human MDA-MB-231 cells after 48 hrs by mitoSOX red-probe based fluorescent microscopic analysis. It is filed as functional, cell-based. The procedure, abridged: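 Cells were seeded at 1×10^5/well in 24-well plates and left to adhere overnight, then treated at different concentrations (methods: medium removed after 24 h; legend: 48 h treatment). After a PBS wash, cells were loaded with MitoSOX Red in HBSS for 15 min at 37 °C, washed three times with PBS and imaged by fluorescence microscopy against DMSO control.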

Assay [20] is described as follows: Cytotoxicity against human MCF7 cells assessed as reduction in cell viability after 48 hrs by MTT assay. It is filed as functional, cell-based. The settings on record: MCF7, 48 h. In short, it runs like this: as §2
For assay [21], the system named is MDA-MB-231. Nature of the assay: Induction of apoptosis in human MDA-MB-231 cells assessed as cell wall deformation at 1 to 4 uM after 24 hrs by phase contrast microscopic analysis. The assay is classed as functional, cell-based. In short, it runs like this: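 MDA-MB-231 treated at 1, 2 or 4 µM for 24 h. Morphology examined and photographed by phase contrast microscopy against untreated control cells.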

In assay [22] the test system is MDA-MB-231. Nature of the assay: Antimigratory activity against human MDA-MB-231 cells assessed inhibition of cell migration towards wound area at 2 to 4 uM up to 24 hrs by phase contrast microscopic analysis. The assay is classed as functional, cell-based. In short, it runs like this: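 MDA-MB-231 seeded at 5×10^5 cells/well and grown 24 h to a confluent monolayer. Monolayer scratched with a 200 µL pipette tip and washed twice with PBS to remove non-adherent cells. Medium with compound at 1, 2 or 4 µM added. Wound closure photographed by phase contrast microscopy at 0 and 24 h after treatment.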

The term IC50 denotes the point on the concentration scale where inhibition reaches its midpoint. With `CC(C)n1c(/C=C2/C(=O)Nc3ccc(Br)cc32)nc2ccccc21`, the Activity with MDA-MB-231 [1] is 4.7%; in [2] it was 21.8%; in assay [4], 17.7%; in the assay on MDA-MB-231 [5], 3.3%; in [6] it was “Dose-dependent effect”; in the assay with MDA-MB-231 [7], “Dose-dependent effect”. Also, the Activity in the assay with MDA-MB-231 [10] was 25.2%; in [12] it was 20.8%; in the assay with MDA-MB-231 [14], “Dose-dependent effect”; in assay [18], 11.3%; in the assay on MDA-MB-231 [19] it was “Dose-dependent effect”. Moreover, the inhibition of growth at 50 µM in [3], in assay [9] and in [13] was more than 50% each time. Further, the IC50 in assay [8] worked out at 10.7 µM; in assay [15], 5.96 µM; in assay [17], 12.4 µM; in [20] it was 14.9 µM. In the assay with MDA-MB-231 [11], the viability at 1 µM was 83.3%. The outcome in the assay with MDA-MB-231 [16] and in the assay on MDA-MB-231 [21] was Active. Further, the inhibition entry in the assay on MDA-MB-231 [22] is “Active”.
